Screening data from PubChem BioAssay.
STAT1 act: STAT1 signaling activators, primary screen, cell-based, HTS, luciferase reporter | NIH 3T3 STAT1-luciferase reporter, IFN-gamma, luminescence; 100% = IFN-gamma alone, no compound | activation (% of control), % at 5.5 µM | actives 2.6% (n = 200,000);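 active = activation above the screen-wide mean activation plus 3 SD, cut at about 130% in these data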;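 note: raw ratio to IFN-gamma control signal so 100% means no change and 0% no light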
STAT3 inh-1: IL-6 driven STAT3 reporter inhibitors, primary screen, U3A cells, luciferase, luminescence, MLSCN library; IL-6 STAT3-luciferase reporter; host cell line lacks STAT1; inhibition, % at 5.5 µM; actives 0.89% (n = 190,000);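 active = inhibition above the mean inhibition across all screened compounds plus 3 SD, cut at about 44% in these data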;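 note: 0% = DMSO only wells and 100% = 100 µM nifuroxazide control wells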
STAT1 blocker: STAT1 signaling inhibitors, primary screen, cell-based, HTS, luciferase reporter; NIH 3T3 STAT1-luciferase reporter, IFN-gamma, luminescence; inhibition, % at 5.5 µM; actives 0.35% (n = 200,000); AID 920, 2007;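 active = inhibition above a set limit, the mean inhibition across all tested compounds plus 3 SD, cut at about 34% in these data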;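 note: 0% = IFN-gamma with DMSO and 100% = IFN-gamma with 300 µM nifuroxazide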
STAT3 activator: IL-6 driven STAT3 reporter potentiators, primary screen, U3A cells, luciferase, luminescence, MLSCN library; IL-6 STAT3-luciferase reporter; 100% = signal with IL-6 EC80 alone; activation (% of control), % at 5.6 µM; actives 0.91% (n = 190,000);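 active = activation above the screen-wide mean of compound activation plus 3 SD, cut at about 130% in these data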;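 note: 0% = background luminescence of wells with medium and substrate only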
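Test system: STAT3-luciferase reporter U3A cells; Detection: reporter luminescence signal; Times: 1 h compound pre-exposure, 6 h IL-6 stimulation, 37 °C; Benchmarks: IL-6-only high control; Also added: IL-6 stimulus at 33 ng/mL final.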
NF-kB neuron act: activators of NF-kB expression in neurons, primary screen, cell-based, HTS. actives 1.6% (n = 190,000). human neuronal cells, NF-kB reporter expression; active compounds read high. fold change at 12.5 µM; in the data active = fold change above about 3.3
APP 5'UTR act: activators of APP 5'UTR luciferase reporter, primary screen, SH-SY5Y cells; SH-SY5Y APP 5'UTR luciferase reporter, luminescence; zero percent = DMSO vehicle wells; activation, % at 2 µM; actives 1% (n = 190,000); AID 1276, 2008;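 active = activation above a set limit, based on mean plus 3 SD of controls, cut at about 140% in these data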
STAT3 inh-2: STAT3 reporter inhibitors, retest of hits, confirmation, U3A cells, luciferase, luminescence | shares compounds with STAT3 inh-1 | IL-6 STAT3 luciferase reporter; cell line lacks STAT1 | inhibition, % at 5.7 µM | actives 45% (n = 1,200) | AID 1265, 2008;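 active = inhibition above the hit cutoff computed for the primary STAT3 screen, cut at about 44% in these data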;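 note: 0% = IL-6 plus DMSO and 100% = IL-6 plus nifuroxazide control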
NFkB inh STAT3ct: NF-kB reporter inhibitors in human cells, confirmation, counter-screen for STAT3 inhibitor project, cell-based, HEK293T, luciferase, TNF-alpha stimulus; shares compounds with STAT3 inh-1; TNF-alpha induced; inhibition, % at 5.7 µM; actives 36% (n = 1,200); AID 1308, 2008;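 active = inhibition above the mean of solvent-only control wells plus 3 SD, cutoff set per campaign, cut at about 13% in these data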;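 note: 0% = TNF-alpha with DMSO and 100% = TNF-alpha with MG high control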
STAT1 inh STAT3c: STAT1 reporter inhibitors, IFN-gamma induced, confirmation, counter-screen for STAT3 inhibitor project, cell-based, NIH 3T3, luciferase luminescence; inhibition, % at 5.7 µM; NIH 3T3 STAT1-luciferase reporter; AID 1317, 2008; actives 27% (n = 1,200); shares compounds with STAT3 inh-1;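 active = inhibition above the mean plus 3 SD of solvent-only control wells, limit set per screening run, cut at about 16% in these data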;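 note: 0% = DMSO with IFN-gamma and 100% = nifuroxazide control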
Numbers without * were called inactive; . = no result given. The list is not random: actives were taken first. Their share in the collection is about 5.1%.

SMILES	STAT1 act	STAT3 inh-1	STAT1 blocker	STAT3 activator	NF-kB neuron act	APP 5'UTR act	STAT3 inh-2	NFkB inh STAT3ct	STAT1 inh STAT3c
COc1ccc(CN(C)C(=S)Nc2ccc(Cl)cc2)cc1	97	8	5	97	1	7	.	.	.
S=C(Nc1ccc2nc(-c3ccccn3)c(-c3ccccn3)nc2c1)N1CCCCC1	97	1	2	101	0.95	-6	.	.	.
COc1ccc(CN2C(=O)/C(=C/c3ccncc3)SC2=S)cc1	99	6	2	97	1.9	5	.	.	.
COc1cccc(Oc2ccc3nnc(C(F)(F)F)n3n2)c1	101	5	0	96	1.3	25	.	.	.
CS(=O)(=O)c1ccc2nc(NC(=O)c3cccs3)sc2c1	88	59*	13	53	2.7	117	17	-7	-60
CC1Cc2cc(-c3csc(NC(=O)Cc4ccccc4)n3)ccc2N1S(C)(=O)=O (stereo unspecified)	97	66*	3	47	0.5	1	53*	13*	10
COCCNC(=O)/C(=C/c1ccccc1Cl)c1ccccc1	108	-2	-10	103	1.1	20	.	.	.
Cc1ccc2nc(-c3ccc(NC(=O)C4CCCO4)cc3)[nH]c2c1 (stereo unspecified)	95	72*	6	41	3.8*	115	32	-4	-104
C=CCNC(=O)/C(=C/c1cccc([N+](=O)[O-])c1)NC(=O)c1ccco1	95	3	5	103	1	24	.	.	.
Cc1nn(C)c(C(=O)N/N=C/c2cc3c(cc2Br)OCO3)c1Br	99	1	1	100	1.1	-2	.	.	.
Cc1ccc(-n2nnnc2-c2nc3ccccc3s2)cc1	104	-5	-5	102	1	-1	.	.	.
COC(=O)c1ccc(Oc2nc(C)cc(Oc3ccccc3)n2)cc1	98	-4	2	103	1	-2	.	.	.
O=C(NCc1cccnc1)c1c[nH]c2cc3c(cc2c1=O)OCCO3	95	60*	6	55	2	80	23	-15	-23
COc1cc(/C=N\Nc2nc3ccccc3[nH]2)cc(OC)c1OC	85	74*	17	42	0.54	2	35	19*	4
CCOC(=O)/C=C/C(=O)N1CCc2ccccc21	97	-1	3	111	1.1	-2	.	.	.
Cc1nn(C)c(C)c1NC(=O)CSc1nc(C2CC2)nc2c1cnn2-c1ccccc1	96	50*	5	62	1.1	9	37	7	-3
CCN1/C(=C/c2ccc3ccccc3[n+]2CC)C=Cc2ccccc21	73	92*	29	23	1.2	-33	90*	52*	22*
c1cncc(CNc2ncnc3sccc23)c1	90	8	12	94	1.1	3	.	.	.
O=C(CN1CCN(c2ccc(O)cc2)CC1)Nc1cc([N+](=O)[O-])ccc1Cl	106	2	-6	103	1.3	42	.	.	.
CCN1/C(=C/c2ccc3cc(C)ccc3[n+]2CC)Sc2ccccc21	77	91*	26	24	0.17	-81	88*	37*	21*
COc1ccccc1N1CCN(C(=O)CSc2nnc3n2C(C)(C)Cc2ccccc2-3)CC1	82	57*	20	52	0.55	7	53*	14*	19*
O=C(CCCOc1ccccc1)N1CCCCC1	101	48*	-1	62	2.1	103	7	-8	-74
CC(C)Oc1ccc(C(=O)NC2=NCCS2)cc1	94	62*	4	51	8.3*	154*	30	-21	-79
O=C(Nc1ccncc1)c1cncc(Br)c1	95	9	6	95	1	13	.	.	.
CN(C(=O)c1ccccc1)c1nc2ccccc2s1	139*	56*	-42	54	4.1*	215*	10	-38	-120
SMILES	STAT1 act	STAT3 inh-1	STAT1 blocker	STAT3 activator	NF-kB neuron act	APP 5'UTR act	STAT3 inh-2	NFkB inh STAT3ct	STAT1 inh STAT3c
COC(=O)c1ccc2c(=O)n(-c3ccc(OC)cc3)c(=S)[nH]c2c1	100	4	-1	101	1.5	15	.	.	.
CCN1C(=O)C(Cc2nc3ccccc3c(=O)n2-c2ccccc2)c2ccccc21 (stereo unspecified)	93	0	7	100	0.85	-1	.	.	.
c1ccc(-c2cc(-c3nn4c(-c5ccco5)nnc4s3)c3ccccc3n2)cc1	98	0	2	101	0.89	15	.	.	.
Cc1ccc(/C=C/c2nc3ccccc3[nH]2)o1	90	54*	10	59	6.5*	259*	-16	-15	-34
COc1ccc(CS(=O)(=O)c2nc(C)cc(C)c2S(C)(=O)=O)cc1	100	4	-1	98	0.96	-7	.	.	.
O=C(Nc1ccc(-c2nc3cccnc3s2)cc1)C1CCCO1 (stereo unspecified)	79	84*	23	27	2.7	76	66*	16*	-14
COc1cc(-c2nc(CN(C)C(C)c3ccncn3)c(C)o2)ccc1F (stereo unspecified)	101	1	-2	104	.	-7	.	.	.
CC(=O)N1CCc2c(sc(NC(=O)c3ccc([N+](=O)[O-])o3)c2C#N)C1	115	58*	-16	54	1	-62	27	-19	22*
COc1cccc(-c2cc(C(=O)Nc3cccc(O)c3)no2)c1	100	89*	0	29	6.7*	106	50*	9	-53
CN(C)S(=O)(=O)c1ccc(C(=O)Nc2nnc(SCc3cccc(F)c3)s2)cc1	98	-2	2	102	0.94	23	.	.	.
COc1ccc(/C=C2/SC(=S)N(CCC(=O)O)C2=O)cc1	84	57*	17	52	0.49	-50	57*	32*	12
COc1cccc(NC(C)C(=O)Nc2cc([N+](=O)[O-])ccc2Cl)c1 (stereo unspecified)	96	-5	4	105	1.2	4	.	.	.
c1ccc(-c2cnc(-c3ccccc3)nc2)cc1	123	54*	-24	57	9.4*	79	26	2	-68
Nc1ccc(-c2cnc(-c3ccc(N)cc3)nc2)cc1	137*	49*	-40	59	4.8*	126	5	-33	-106
O=C(Nc1nc(-c2ccc(Cl)s2)cs1)c1ccncc1	99	66*	2	49	1.1	-9	56*	12	10
